PG9 binder: small molecules binding HIV-1 gp120 antibody PG9 | TR-FRET gp120-PG9 antibody binding | inhibition, % at 6.7 µM | actives 0.43% (n = 360,000); in the data active means inhibition above about 8.5%
Arrestin-AP2 inh: blocks beta-arrestin peptide binding to AP2 adaptin; FITC-arrestin peptide / GST-AP2 beads, flow cytometry; AP2 beta2 appendage carries R879A mutation; inhibition, % at 10 µM; actives 0.31% (n = 340,000); AID 504490;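 active means inhibition above a set limit, near 3 SD of compounds lacking own fluorescence, cut at about 54% in these data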
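System: GST-AP2 R879A bound to glutathione beads, E. coli-expressed. Also added: 50 nM FITC-arrestin peptide. Schedule: compound with beads 12 min RT, then probe 1 h RT. Signal: bead flow cytometry, FITC channel. Read-out basis: percent response.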
ABCB6 inh 2: inhibitors of human ABC transporter ABCB6 | actives 0.19% (n = 360,000) | fluorescence ratio to DMSO, % at 10 µM | AID 602162 | K562-ABCB6 porphyrin accumulation, flow cytometry, 1 h; stronger effect = lower value;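 active means fluorescence ratio to DMSO below 75%, the collection mean minus 3 SD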;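 further: signal is porphyrin accumulated inside mitochondria; lower ratio means ABCB6 inhibition with less porphyrin fluorescence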
iPSC survival up: hiPSC single-cell survival enhancement; ATPlite luminescence; 100% = ROCK inhibitor wells, 0% = DMSO; survival enhancement, % at 20 µM; actives 0.044% (n = 360,000); AID 602274; in the data active means survival enhancement above about 18%;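 further: cells exposed to compounds for 16 hours before the ATP read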
PG9 binder conf: confirmation of small molecules binding HIV-1 gp120 antibody PG9. inhibition, % at 6.7 µM. shares compounds with PG9 binder. TR-FRET PG9 antibody binding, biochemical. actives 90% (n = 1,500). AID 651571; in the data active means inhibition above about 9%
PGV04 counter: counter-screen for PG9 binders: binding control antibody PGV04. shares compounds with PG9 binder. TR-FRET PGV04 antibody-gp120 binding, biochemical. inhibition, % at 6.7 µM. actives 95% (n = 1,500); in the data active means inhibition above about 9.5%
PG9 bind DR: small molecules binding HIV-1 gp120 antibody PG9; 95 tested, under 10 active; shares compounds with PG9 binder; TR-FRET PG9 antibody-gp120 binding inhibition; IC50, µM; in the data active means IC50 below about 10 µM
PGV04 binding DR: PGV04 binding, dose response counter-screen; actives 20% (n = 95); shares compounds with PG9 binder; IC50, µM; TR-FRET binding to control antibody PGV04
PG126 binding DR: counter-screen for PG9 binders: binding to control antibody PG126; shares compounds with PG9 binder; TR-FRET binding to antibody PG126, counterscreen; IC50, µM; actives 20% (n = 95); AID 651939
A number is an active result; – = inactive; · = not tested or not shown; ! = a repeat was not active. Most compounds without a hit are left out; they make up all but 0.89% or so of the library. Unless noted, no stated cut-off is given here; in the data, active means IC50 below about 9 µM; inactive means the rest.

SMILES | PG9 binder | Arrestin-AP2 inh | ABCB6 inh 2 | iPSC survival up | PG9 binder conf | PGV04 counter | others
COC(=O)[C@]12C[C@H](CC(=O)N3CCN(C(=O)c4ccco4)CC3)C(=O)N(CCC3=CCCCC3)C1=C[C@H](C(C)(C)C)O[C@@H]2C | – | · | · | · | · | ·
N#Cc1c(-c2ccncc2)cc(-c2ccc(F)cc2)nc1N | 33.5 | – | – | – | 8.9 | 25.8
O=C(Cn1nnc(-c2ccccc2NC(=O)c2ccccc2F)n1)NC1CCCC1 | 12.4 | – | – | – | 39.8 | 42.6
CC1=CC2C3C(=O)N(c4ccccc4)C(=O)C3C1C(=O)C2(O)C(C)C (stereo not given) | – | · | · | · | · | ·
Cc1c(C(=O)Nc2nccs2)oc2ccc(F)cc12 | – | – | – | – | · | ·
CCCCc1c(-c2ccccc2OC)ncn1C1CCCCC1 | – | · | · | · | · | ·
NC(=O)c1ccc(NC(=O)CCC(=O)c2cccs2)cc1 | – | – | – | 62 | · | ·
CCSc1nnc(NC(=O)Cc2cc(OC)c(OC)c(OC)c2)s1 | – | – | – | – | · | ·
COc1ccc(Nc2nc3cc(C)ccc3cc2C#N)cc1 | 10.6 | – | – | – | 10.4 | 15.0
CCOc1cccc(C=NNC(=O)C(=O)Nc2cccc(C(F)(F)F)c2)c1O | – | · | · | · | · | ·
O=C(Cc1ccc(Br)cc1)Nc1ccc2[nH]ncc2c1 | – | – | – | 24.9 | · | ·
CC(=O)c1cccc(N/C=C\c2nnnn2-c2ccc(F)cc2)c1 | 16.6 | – | – | – | 10.8 | 19.8
Nc1[nH]c(C(=O)c2ccc(Cl)cc2)c(-c2ccc(Br)cc2)c1C(=O)c1c[nH]c2ccc(F)cc12 | – | · | · | · | · | ·
CS(=O)(=O)c1ccc2nc(NC(=O)c3cc4ccccc4o3)sc2c1 | 9.6 | – | – | – | 24 | 33
COc1ccc(C(=O)CCNc2cccc(Cl)c2)cc1 | – | – | – | – | · | ·
N#Cc1ccc(Cl)cc1NC(=O)COC(=O)c1ccc2c(c1)OCCO2 | 49.6 | – | – | – | 39.7 | 69.1
Cn1c(N)c(C(=O)COC(=O)CCC2CCCC2)c(=O)n(C)c1=O | – | – | – | – | · | ·
O=C(NCc1ccco1)Nc1c(Cl)cc(Cl)cc1Cl | – | · | · | · | · | ·
COc1cccc(C(=O)Nc2nnc(-c3ccc(OC)cc3OC)s2)c1 | 31 | – | – | – | 31 | 41
Cc1c(C(=O)Nc2nccs2)oc2ccc(Br)cc12 | 10 | – | – | – | 12 | 15
CCOC(=O)c1c(C)[nH]c(C(=O)CSc2nccc(C)n2)c1C | 21.9 | – | – | – | 24.0 | 40.8
C[C@@H]1COc2cc(N3CCOCC3)ccc2S(=O)(=O)N1 | – | · | · | · | · | ·
O=C(C(=O)N1CCC(CNC(=O)C2COc3ccccc3O2)CC1)c1cccs1 (stereo not given) | – | · | · | · | · | ·
S=c1nc(Cc2ccccc2)[nH]c2ccccc12 | 25.1 | – | – | – | 15.5 | 12.8 | PG9 bind DR=–;PGV04 binding DR=–;PG126 binding DR=–
COC(=O)C1=C(C)N(Cc2ccccc2C(F)(F)F)C(=NCc2ccc(C(F)(F)F)cc2)NC1c1ccc(C(F)(F)F)cc1 (stereo not given) | – | · | · | · | · | ·
SMILES | PG9 binder | Arrestin-AP2 inh | ABCB6 inh 2 | iPSC survival up | PG9 binder conf | PGV04 counter | others
O=C(NCC1CCN(C(=O)C(=O)c2cccs2)CC1)c1cccnc1 | – | · | · | · | · | ·
CC1=Nc2ccc(C)cc2/C1=C/c1c(N)n2oc(C)cc2nc1=O | 16.9! | – | – | – | 19.5 | 43.0
Cc1ccc(F)c(S(=O)(=O)NC(=O)C2(C)CCN2C(=O)C2(c3ccc(Cl)cc3)CCC2)c1 (stereo not given) | – | · | – | – | · | ·
CSc1sc(-c2nnc(SCC(=O)Nc3ccc(Cl)cc3)n2C)c2c1C=CCC2 | 29 | – | – | – | 38 | 52
Cc1ccc2cc(CN(C(=O)c3cccs3)c3ccccc3)c(=O)[nH]c2c1 | 14.2 | – | – | – | 20.9 | 33.3
CCc1nnc(NC(=O)CSc2nc(-c3ccccc3)nc3ccccc23)s1 | – | – | – | – | · | ·

Compound activity as filed in PubChem.
